These results are taken from ChEMBL document CHEMBL4428026, “Discovery of New Monocarbonyl Ligustrazine-Curcumin Hybrids for Intervention of Drug-Sensitive and Drug-Resistant Lung Cancer” (J Med Chem, 2016).

Data set [1] concerns A549/CDDP. Kind of data set: Antiproliferative activity against human A549/CDDP cells after 72 hrs by MTT assay. The class given is functional, cell-based. The method, boiled down: (§1)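 Cells (A549, A549/DDP, SPC-A-1, LTEP-G-2, non-tumor bronchial epithelial HBE) were exposed in triplicate to vehicle or compound for 72 h. MTT (5 mg/mL in PBS) was then added for 4 h, formazan was dissolved in DMSO, and absorbance was read at 570 nm. IC50 values were derived from viability.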

Data set [2] relates to A549. Kind of data set: Antiproliferative activity against human A549 cells after 72 hrs by MTT assay. It counts as functional, cell-based. The following applies: A549, 72 h. An outline of the steps:
as §1

Data set [3] deals with T1, Thioredoxin reductase (Homo sapiens, UniProt Q16881+Q9NNW7+Q86VQ6). Kind of data set: Inhibition of thioredoxin reductase (unknown origin) after 2 hrs by DTNB dye based microplate spectrophotometry. It counts as protein assay. An outline of the steps: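 NADPH-reduced TrxR (0.16 µM) was preincubated in triplicate with vehicle DMSO (0.1%, v/v) or varying compound concentrations for 2 h. It was then reacted with 2 mM DTNB and 200 µM NADPH for 3 min, and absorbance was read at 412 nm. IC50 was derived.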

Data set [4] has as its target T1, Thioredoxin reductase. Description: Inhibition of thioredoxin reductase in human A549 cells by DTNB dye based microplate spectrophotometry. The class given is cell-based. The method, boiled down:
(§2)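 A549 or A549/DDP cells were treated with varying compound concentrations for 24 h, then harvested, homogenized and centrifuged. Protein (50 µg) was reacted in triplicate with NADPH and DTNB in TE buffer at 37 °C for 1 h, and TNB was read at 412 nm. Activity was taken from a purified-TrxR standard curve, and IC50 was derived.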

The nature of data set [5]: Cytotoxicity against NHBE cells after 72 hrs by MTT assay. The class given is cell-based. To be noted: Homo sapiens. The method, boiled down: as §1
The target in data set [6] is T1, Thioredoxin reductase. Kind of data set: Inhibition of thioredoxin reductase in human A549/CDDP cells by DTNB dye based microplate spectrophotometry. The class given is cell-based. The method, boiled down: as §2
Data set [7] is described as follows: Antiproliferative activity against human SPC-A1 cells after 72 hrs by MTT assay. It counts as functional, cell-based. The following applies: SPCA1, 72 h. An outline of the steps:
as §1

A short description of data set [8]: Antiproliferative activity against human LTEP-G2 cells after 72 hrs by MTT assay. The class given is functional, cell-based. The method, boiled down:
as §1
For orientation: Tetrazolium assays rely on reduction of a dye to a coloured formazan, in cell work by metabolically active cells.

Data set [9] concerns the target ATP-dependent translocase ABCB1 (Homo sapiens, UniProt P08183). Description: Inhibition of P-gp ATPase activity in human A549/CDDP cells at 200 uM by luminescence assay (reference value: 706683 +/- 23554 RLU). The class given is cell-based.
Data set [10] relates to A549. Kind of data set: Induction of apoptosis in human A549 cells at 2.1 to 4.2 uM after 24 hrs by annexin V-FITC/propidium iodide staining-based flow cytometry. The class given is functional, cell-based. The method, boiled down: (§3)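 Cells were seeded at 1 × 10^5/well and treated 24 h with DMSO (1%) or compound. They were then washed in PBS, stained with FITC-Annexin V and propidium iodide, and apoptotic fractions were quantified by flow cytometry.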

Data set [11] concerns A549/CDDP. Kind of data set: Induction of apoptosis in human A549/CDDP cells at 0.6 to 1.2 uM after 24 hrs by annexin V-FITC/propidium iodide staining-based flow cytometry. It counts as functional, cell-based. The method, boiled down: as §3
A general note: Flow cytometry measures light scatter and fluorescence of single cells or particles in a stream.

The source made the active and inactive calls. The rule behind the calls is not given here.

Sequence of ATP-dependent translocase ABCB1 (P08183 whole entry): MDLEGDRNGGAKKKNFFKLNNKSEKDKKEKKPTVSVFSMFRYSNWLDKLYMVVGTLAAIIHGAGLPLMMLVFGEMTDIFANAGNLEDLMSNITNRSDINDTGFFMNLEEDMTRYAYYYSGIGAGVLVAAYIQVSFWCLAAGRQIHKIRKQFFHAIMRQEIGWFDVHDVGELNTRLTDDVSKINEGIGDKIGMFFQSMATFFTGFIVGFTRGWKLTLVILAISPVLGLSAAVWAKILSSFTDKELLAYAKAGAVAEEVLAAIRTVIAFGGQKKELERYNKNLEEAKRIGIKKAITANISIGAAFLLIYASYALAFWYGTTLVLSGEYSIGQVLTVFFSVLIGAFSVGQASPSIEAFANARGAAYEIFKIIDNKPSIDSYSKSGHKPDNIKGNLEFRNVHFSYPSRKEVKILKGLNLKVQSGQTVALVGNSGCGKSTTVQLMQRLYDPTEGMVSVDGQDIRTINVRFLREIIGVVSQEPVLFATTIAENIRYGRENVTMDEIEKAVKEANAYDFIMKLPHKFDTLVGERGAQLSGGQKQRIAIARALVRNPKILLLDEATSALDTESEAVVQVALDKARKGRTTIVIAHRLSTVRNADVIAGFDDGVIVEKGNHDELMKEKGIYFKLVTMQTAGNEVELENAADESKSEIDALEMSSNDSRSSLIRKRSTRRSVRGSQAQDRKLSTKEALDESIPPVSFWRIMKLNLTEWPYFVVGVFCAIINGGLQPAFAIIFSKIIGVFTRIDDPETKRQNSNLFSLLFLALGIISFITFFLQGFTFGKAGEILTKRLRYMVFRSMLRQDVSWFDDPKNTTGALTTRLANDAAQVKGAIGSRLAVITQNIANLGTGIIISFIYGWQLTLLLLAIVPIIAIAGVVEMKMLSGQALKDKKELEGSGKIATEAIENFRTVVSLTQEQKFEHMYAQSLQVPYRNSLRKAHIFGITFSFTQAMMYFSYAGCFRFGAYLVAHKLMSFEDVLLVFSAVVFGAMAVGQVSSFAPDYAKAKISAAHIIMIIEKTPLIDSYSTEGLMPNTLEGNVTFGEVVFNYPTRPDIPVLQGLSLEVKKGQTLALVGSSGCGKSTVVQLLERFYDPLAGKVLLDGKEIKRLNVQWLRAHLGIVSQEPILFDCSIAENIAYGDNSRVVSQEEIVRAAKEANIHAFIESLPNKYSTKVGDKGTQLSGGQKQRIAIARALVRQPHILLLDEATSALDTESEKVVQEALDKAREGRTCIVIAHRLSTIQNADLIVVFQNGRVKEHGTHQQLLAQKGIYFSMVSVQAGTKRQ

Turning to `Cc1nc(C)c(/C=C/C(=O)/C=C/c2ccc3c(c2)OCO3)nc1C`, the results for the half-inhibitory concentration (IC50) in the data set with A549/CDDP [1] and with A549 [2] were 5.2 µM and 4.5 µM, respectively.

Consider `Cc1nc(C)c(/C=C/C(=O)/C=C/c2ccc([N+](=O)[O-])cc2)nc1C`, for which the IC50 (in general, the midpoint of a concentration-inhibition curve) with A549/CDDP [1] was found to be 7.9 µM; with A549 [2], 9.6 µM.

Regarding `Cc1nc(C)c(/C=C/C(=O)/C=C/c2ccccc2[N+](=O)[O-])nc1C`, the IC50 was determined as 6.39 µM in the data set on A549/CDDP [1] and 17.3 µM with A549 [2].

Take `COc1ccc(/C=C/C(=O)/C=C/c2nc(C)c(C)nc2C)c(OC)c1`: the concentration for half-maximal inhibition (IC50) against Thioredoxin reductase [3] turned out to be 7.63 µM; at Thioredoxin reductase [4] it was 4.12 µM; in data set [5], 20.8 µM; in the data set on A549/CDDP [1] it was 2.85 µM; on Thioredoxin reductase [6], 4.26 µM; with A549 [2], 3.07 µM. Moreover, the IC50 in [7] is 6.32 µM; in data set [8], 5.91 µM.

`COc1ccccc1/C=C/C(=O)/C=C/c1nc(C)c(C)nc1C`: the IC50 in the data set on A549/CDDP [1] worked out at 4.74 µM; in the data set on A549 [2], 3.2 µM.

Turning to `COc1ccc(CCN(C)CCCC(C#N)(c2ccc(OC)c(OC)c2)C(C)C)cc1OC` (stereo not given) [VERAPAMIL], the Activity in [9] came to 641490 RLU.

Turning to `Cc1nc(C)c(C)nc1C` [LIGUSTRAZINE], the result with A549 [10] and with A549/CDDP [11] was Active. Also, the 50% inhibitory concentration (IC50) at Thioredoxin reductase [3], at Thioredoxin reductase [4], in the data set on A549/CDDP [1], on Thioredoxin reductase [6] and in the data set on A549 [2] was more than 200 µM each time.

As for `COc1ccc(/C=C/C(=O)/C=C/c2nc(C)c(C)nc2C)cc1OC`, the half-inhibitory concentration (IC50) worked out at 7.09 µM at Thioredoxin reductase [3]; 4.17 µM at Thioredoxin reductase [4]; 16.2 µM in [5]; 2.44 µM with A549/CDDP [1]; 4.22 µM against Thioredoxin reductase [6]; 3.79 µM in the data set on A549 [2]. Also, the half-maximal inhibitory concentration (IC50) worked out at 5.42 µM in [7] and 4.36 µM in data set [8].

As to `Cc1nc(C)c(/C=C/C(=O)/C=C/c2ccc(Cl)cc2)nc1C`, the IC50 in the data set with A549/CDDP [1] turned out to be 7.49 µM; with A549 [2], 15.8 µM.

With `COc1cccc(/C=C/C(=O)/C=C/c2nc(C)c(C)nc2C)c1`, the values for the IC50 with A549/CDDP [1] and with A549 [2] were 3.44 µM and 3.3 µM, respectively.

Regarding `Cc1nc(C)c(/C=C/C(=O)/C=C/c2ccc(O)cc2)nc1C`, the results for the concentration for half-maximal inhibition (IC50) with A549/CDDP [1] and in the data set on A549 [2] were 4.79 µM and 4.01 µM, respectively.

As to `Cc1ccc(/C=C/C(=O)/C=C/c2nc(C)c(C)nc2C)cc1`, the IC50 was 3.99 µM with A549/CDDP [1] and 4.3 µM in the data set with A549 [2].

For the molecule `COc1cc(/C=C/C(=O)CC(=O)/C=C/c2ccc(O)c(OC)c2)ccc1O` [CURCUMIN], the result in the data set on A549 [10] and with A549/CDDP [11] was Active. For the same molecule, the half-maximal inhibitory concentration (IC50) worked out at 41.42 µM against Thioredoxin reductase [3]; 40.56 µM at Thioredoxin reductase [4]; 32.4 µM in the data set on A549/CDDP [1]; 39.42 µM against Thioredoxin reductase [6]; 38.1 µM with A549 [2].

Molecule SODIUM ORTHOVANAD returned an Activity in data set [9] of 790447 RLU.

`Cc1nc(C)c(/C=C/C(=O)/C=C/c2cccc([N+](=O)[O-])c2)nc1C`: the figures for the IC50 in the data set with A549/CDDP [1] and in the data set on A549 [2] were 6.69 µM and 6.7 µM, respectively.

As to `Cc1nc(C)c(/C=C/C(=O)/C=C/c2cccc(O)c2)nc1C`, the results for the 50% inhibitory concentration (IC50) in the data set with A549/CDDP [1] and in the data set on A549 [2] were 3.7 µM and 4.3 µM, respectively.

Take `COc1ccc(/C=C/C(=O)/C=C/c2nc(C)c(C)nc2C)cc1`: the IC50 in the data set with A549/CDDP [1] was found to be 3.61 µM; with A549 [2], 3.5 µM.

Consider `Cc1nc(C)c(/C=C/C(=O)/C=C/c2ccc(F)cc2)nc1C`, for which the results for the concentration for half-maximal inhibition (IC50) in the data set with A549/CDDP [1] and with A549 [2] were 7.44 µM and 5.9 µM, respectively.

Turning to `COc1cccc(/C=C/C(=O)/C=C/c2nc(C)c(C)nc2C)c1O`, the concentration for half-maximal inhibition (IC50) was 5.3 µM against Thioredoxin reductase [3]; 4.73 µM against Thioredoxin reductase [4]; 17.6 µM in [5]; 2.19 µM in the data set with A549/CDDP [1]; 4.64 µM on Thioredoxin reductase [6]; 2.85 µM in the data set with A549 [2]. In addition, the values for the IC50 in [7] and in [8] were 5.71 µM and 5.01 µM, respectively.

For the molecule `Cc1nc(C)c(/C=C/C(=O)/C=C/c2ccccc2)nc1C`, the IC50 is 11.9 µM in the data set with A549/CDDP [1] and 12.3 µM in the data set with A549 [2].

`Cc1nc(C)c(/C=C/C(=O)/C=C/c2ccc(C(F)(F)F)cc2)nc1C`: the half-maximal inhibitory concentration (IC50) was 6.9 µM in the data set with A549/CDDP [1] and 11.7 µM with A549 [2].

Take `COc1cc(/C=C/C(=O)/C=C/c2nc(C)c(C)nc2C)cc(OC)c1OC`: the 50% inhibitory concentration (IC50) at Thioredoxin reductase [3] is 3.06 µM; on Thioredoxin reductase [4], 2.36 µM; in data set [5], 14.3 µM; in the data set on A549/CDDP [1] it was 1 µM; on Thioredoxin reductase [6], 1.98 µM; with A549 [2], 1.6 µM. In addition, the figures for the IC50 in data set [7] and in [8] were 5.35 µM and 2.34 µM, respectively.

With `Cc1nc(C)c(/C=C/C(=O)/C=C/c2ccccc2O)nc1C`, the IC50 in the data set with A549/CDDP [1] is 3.9 µM; in the data set with A549 [2], 4.78 µM.

`Cc1nc(C)c(/C=C/C(=O)/C=C/c2ccc3ccccc3c2)nc1C`: the 50% inhibitory concentration (IC50) with A549/CDDP [1] is 11.8 µM; in the data set with A549 [2], 7.1 µM.
